# Compound activity deposited in PubChem BioAssay by several laboratories.
# Hits are enriched below; roughly 1.9% of the tested compounds scored in any of these assays.
# beta cell repl = inducers of MIN6 beta-cell proliferation, primary screen, ATP luminescence, uHTS; MIN6 cells proliferation, ATPlite luminescence, 48 h; cells starved in 0.2% serum; 100% = growth in 10% serum; proliferation, % at 10 µM; 0.29% of 330,000 active; AID 2380, 2010;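 active = compounds whose signal lies at least 3.5 SD above the mean of all wells on their plate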;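 note: 0% = DMSO-treated cells in low-serum medium and 100% = 10% serum control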
# V-ATPase pHluor = regulators of yeast V-ATPase proton pumping, primary screen, pHLuorin cytosolic pH fluorescence. S. cerevisiae. response, % at 10 µM. 0.37% of 350,000 active. AID 504577, 2011; in the data active = response mostly above about 7.3%, no sharp cut-off; inactive = mostly below about 5.4%; note: actives read high
# Yeast superoxide = reduction of superoxide in aged yeast, primary screen, HTS. superoxide response (% of plate mean), % at 10 µM. S. cerevisiae aged cells, superoxide DHE fluorescence; hits give low values. 0.18% of 330,000 active;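 active = superoxide response under a set limit, about three screen SD below normal, cut at about 65% in these data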;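 note: yeast aged for seven days with compound at 30 °C before DHE staining; 100% = average MFI of all compound-treated wells on the plate with controls excluded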
# proKLK7 act = proKLK7 zymogen activators, primary screen, biochemical, fluorescence intensity. Kallikrein-7 (Homo sapiens), P49862. purified proKLK7, EDANS-DABCYL substrate fluorescence; 100% is mature enzyme control, 0% vehicle. activation, % at 7 µM. 0.9% of 370,000 active. AID 652039, 2013;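 active = activation above the mean of all tested compounds plus 3 SD, computed per campaign excluding outliers beyond control limits, cut at about 13% in these data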
# Target sequence (P49862 whole entry, looked up): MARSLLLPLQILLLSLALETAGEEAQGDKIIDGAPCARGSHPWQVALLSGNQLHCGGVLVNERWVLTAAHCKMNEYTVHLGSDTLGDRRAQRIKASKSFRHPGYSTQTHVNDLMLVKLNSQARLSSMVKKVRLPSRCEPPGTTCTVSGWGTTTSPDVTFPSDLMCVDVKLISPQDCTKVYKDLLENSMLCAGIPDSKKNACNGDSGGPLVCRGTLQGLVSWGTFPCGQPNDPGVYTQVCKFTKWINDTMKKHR
# Rce1 inh = yeast Rce1p protease inhibitors, primary screen, biochemical, fluorescence, cell-free homogeneous; CAAX prenyl protease 2 (Saccharomyces cerevisiae (strain ATCC 204508 / S288c)), Q03530; yeast membranes, quenched prenylated peptide cleavage fluorescence; calls only; 0.27% of 290,000 active; AID 2563, 2010;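 active = fall in fluorescence gain of 50% or more versus controls, with final raw signal at or below 3038400; inconclusive = same 50% fall but final raw signal above 3038400; inactive = fall in fluorescence gain under 50%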;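 note: plate controls were neutral control wells for no effect and wells lacking membranes for full effect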
# Target sequence (Q03530 whole entry, looked up): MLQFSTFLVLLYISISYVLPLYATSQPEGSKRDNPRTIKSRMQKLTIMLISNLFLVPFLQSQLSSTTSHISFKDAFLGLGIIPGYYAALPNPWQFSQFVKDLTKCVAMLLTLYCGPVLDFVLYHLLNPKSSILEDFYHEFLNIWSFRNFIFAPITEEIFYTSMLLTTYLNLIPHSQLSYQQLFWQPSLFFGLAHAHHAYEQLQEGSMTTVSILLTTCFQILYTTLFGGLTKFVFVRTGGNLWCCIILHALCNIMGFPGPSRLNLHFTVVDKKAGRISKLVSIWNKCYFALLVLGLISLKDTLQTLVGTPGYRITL
# T cell modulator = modulators of CD8 T cell-vesicle binding, primary screen, mouse 2C CD8+ T cells, flow cytometry | 2C CD8+ T cell-vesicle binding; hits give low values | response (vesicle binding), % at 7 µM | 0.068% of 330,000 active | AID 2052, 2009;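 active = response, share of CD8 T cells binding vesicles, and their 90th percentile fluorescence all below set limits, cut at about 80% in these data, passing the limit was not always enough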;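 note: values below 100% mean blocked vesicle binding to the CD8+ T cells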
#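 Test system: purified 2C TCR transgenic mouse naive CD8+ T cells. Probe or stimulus: QL9-peptide-loaded Drosophila micro-vesicles bearing Ld, ICAM-1 and B7-1. Incubation: binding step 1.5 h, 37 °C, antibody labelling 20 min, ice. Measured by: flow cytometry of vesicle-bound cells.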
# proKLK7 act conf = proKLK7 zymogen activators, confirmation, biochemical, fluorescence intensity, triplicate; shares compounds with proKLK7 act; purified proKLK7, EDANS-DABCYL substrate fluorescence; scaled: vehicle 0, mature enzyme 100; activation, % at 7 µM; 68% of 3,200 active; AID 686949, 2013;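 active = activation, as change over the incubation, above the mean of all tested compounds plus 3 SD, cut at about 13% in these data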
# EDANS interfere = EDANS-DABCYL substrate optical interference, artefact control for kallikrein-7 zymogen activator project, biochemical, fluorescence intensity, high throughput; shares compounds with proKLK7 act; no enzyme, 4 h; solvent 0%, active enzyme control 100%; activation, % at 7 µM; 80% of 3,200 active; AID 686952, 2013;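 active = activation above the all-compound mean plus 3 SD, ignoring values outside control-based bounds, cut at about 4.8% in these data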;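 note: value is the 4 h activation minus the activation read at time zero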
# * hit, by the source's call; i = inactive; ? = inconclusive; . = no result given.
SMILES,beta cell repl,V-ATPase pHluor,Yeast superoxide,proKLK7 act,Rce1 inh,T cell modulator,proKLK7 act conf,EDANS interfere
COc1ccccc1OCCNC(=O)CNC(=O)c1ccc2c(c1)OCO2,5,6,105,0,i,397,.,.
O=C(NCCCN1CCOCC1)c1cc(-c2ccco2)nc2ccccc12,0,1,86,62*,.,186,18*,30*
Cc1noc(C)c1S(=O)(=O)N(C)C[C@H]1Oc2ccc(NS(=O)(=O)c3ccccc3)cc2C(=O)N([C@H](C)CO)C[C@@H]1C,1,4,106,0,.,414,.,.
O=C(NCCCNC(=O)c1ccccn1)c1ccc(F)cc1,-2,-1,96,0,i,176,.,.
NC(=O)c1cc2ccc(O)cc2oc1=NCc1ccccc1,-2,-5,122,69*,i,531,117*,125*
COc1ccc(OC)c(/C=C/C(=O)OCC(=O)N2CCCCC2)c1,-4,2,95,22*,.,415,14*,14*
COc1ccc(OC)c(/C=N/NC(=O)c2ccc(=O)[nH]n2)c1,-3,-1,110,16*,i,352,17*,20*
O=C(COC(=O)c1cc(Cl)cc(Cl)c1)NCCN1C(=O)CSC1=O,0,4,105,0,i,244,.,.
CCNC(=O)c1c(NC(=O)c2cc(-c3cc(C)cc(C)c3O)n[nH]2)sc2c1CCCC2,.,-27,.,-17,.,.,.,.
COc1ccc2cc3cc(C(=O)NCC4CCCO4)oc3nc2c1 (stereo unspecified),-2,-2,97,48*,i,183,66*,71*
COc1ccc(NC(=O)NCc2ccco2)cc1OC,-2,1,99,1,.,231,.,.
O=C(NCc1ccco1)c1nn2c(C(F)(F)F)cc(-c3cccs3)nc2c1Cl,-4,-6,104,0,i,722,.,.
C/C(=N\NC(=O)c1cc(-c2ccc(C)s2)nc2ccccc12)c1cccnc1,-1,-2,98,66*,i,149,-151,-211
CNc1cnc(-c2ccsc2)cn1,.,.,.,15*,.,.,12,12*
CN1C(=O)c2cccc3c(S(=O)(=O)N(C)C)ccc1c23,0,-3,98,49*,i,356,66*,73*
COc1ccc(C2=Cc3ccc(OC(C)=O)cc3OC2)cc1,.,2,.,24*,.,.,14*,11*
CCc1cc2c(-c3ccccc3)cc(=O)oc2cc1OC(C)C(=O)O (stereo unspecified),-3,1,104,3,i,398,.,.
O=[N+]([O-])c1cnccc1Nc1ccccc1,1,-1,116,0,i,360,.,.
Cc1ccc(C(=O)NC2CC(C)(C)NC(C)(C)C2)cc1S(=O)(=O)N1CCOCC1,.,2,.,1,.,.,.,.
Cc1cn2nc(N)c3ccccc3c2n1,0,3,92,1,.,199,.,.
Cc1ccc(-c2c(C#N)c(N)n(-c3ccc(C)cc3)c(=O)c2C#N)cc1,0,-3,103,21*,i,280,187*,270*
COc1ccc(-c2cc(C(F)(F)F)c(C#N)c(=O)[nH]2)cc1,-4,1,105,17*,i,394,40*,43*
Nc1nn2cc(-c3ccccc3)nc2c2ccccc12,-4,-3,81,66*,?,141,55*,53*
Cn1c(C(=O)NCC2CCCO2)cc2c(=O)n3ccccc3nc21 (stereo unspecified),5,2,96,59*,i,187,68*,73*
COc1cccc(NC(=O)CN(C)C(=O)c2cn(-c3ccccc3)nc2-c2cccs2)c1,-4,0,114,1,i,220,.,.
SMILES,beta cell repl,V-ATPase pHluor,Yeast superoxide,proKLK7 act,Rce1 inh,T cell modulator,proKLK7 act conf,EDANS interfere
COc1ccc2c(C)cc(=O)oc2c1OCC(O)CN1CCOCC1 (stereo unspecified),.,.,.,15*,.,.,7,10*
O=C(COc1ccc(/C=N/NC(=O)c2ccncc2)cc1)Nc1ccccc1,-4,7,101,27*,i,814,-22,-15
CCCCc1nc2sc3c(SCC(=O)NCc4ccco4)ncnc3c2c2c1CCC2,-3,5,99,-1,i,116,.,.
CCCCCCCCCCCn1nnnc1N,.,0,.,0,.,.,.,.
c1ccc(Oc2ccc(-c3ccnc4nc(N5CCOCC5)nn34)cc2)cc1,-4,-4,93,-89,i,177,.,.
O=C(COc1ccc2cc(-c3ccccc3)c(=O)oc2c1)NCC1CCC(C(=O)O)CC1 (stereo unspecified),-2,2,119,21*,i,422,60*,72*
CC[C@H](NC(=O)[C@@H](Cc1ccccc1)NC(=O)[C@H]1O[C@@H](n2ccc(=O)[nH]c2=O)[C@H](O)[C@@H]1O)c1ccccc1,.,.,.,0,.,.,.,.
CCc1cc(=O)oc2c(CN3CCCC3)c(O)c(Cl)cc12,-2,-1,98,83*,?,394,68*,71*
COc1cc2c(cc1OC)CN(CC(=O)NC(=O)NCc1ccco1)CC2,0,-2,94,48*,i,558,14*,14*
CCOC(=O)[C@@]12CCCC=C1N(CCc1ccc(Cl)cc1)C(=O)[C@H]2CC(=O)N1CCN(C(=O)c2ccco2)CC1,.,.,.,-1,.,.,.,.
COC(=O)[C@]12C[C@H](CC(=O)NCc3cccc4ccccc34)C(=O)N(CCC3=CCCCC3)C1=C[C@H](COCc1ccccc1)O[C@@H]2C,.,.,.,1,.,.,.,.
COc1ccccc1NC(=O)COC(=O)c1[nH]c(=O)[nH]c(=O)c1N,0,3,84,84*,.,178,120*,121*
CC(C)c1ccc(CNc2ncccn2)cc1,-3,3,94,0,i,126,.,.
CNc1cncc(-c2cccc(C(=O)NC3CC3)c2)n1,.,.,.,54*,.,.,47*,55*
O=C(COc1ccc(/C=N/NC(=O)c2ccncc2)cc1)Nc1cccc([N+](=O)[O-])c1,-1,0,97,-1,i,301,.,.
